In the library only some 3.8% were active in any assay of this set; here they are far more common.
ARNT TACC3 PPI: disrupts binding between human ARNT and TACC3; Q9Y6A5; AlphaScreen His-ARNT PAS-B/GST-TACC3 binding, luminescence; TACC3 fragment carries E629A point mutation; inhibition, % at 9.99 µM; 390,000 tested, 0.66% active; AID 623870;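 active = mean inhibition of replicates at least 50% and at least half of replicates each reaching 50%; inconclusive = half or more replicates reach 50% but mean below 50%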
FN deposit inh: fibronectin deposition inhibition; AH1F fibroblasts, Alexa488-fibronectin deposition fluorescence, overnight; inhibition, % at 12.6 µM; 350,000 tested, 0.086% active; AID 743247;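 active = mean inhibition across replicates of 30% or more, regardless of how many single replicates reach that level; inconclusive = mean under 30% yet at least half of replicates reach 30%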
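Schedule: 1 h cell adhesion before compound, then overnight fibronectin incubation; test system: AH1F fibroblast monolayer depositing Alexa488-labelled fibronectin into matrix; quantity: 10000 AH1F cells per well; probe or stimulus: fluorescent fibronectin at 24 nM final; signal: fluorescence, ex 485 nm, em 525 nm; evaluation: percent inhibition as loss of matrix-bound fibronectin fluorescence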
SIRT5 inh: sirtuin-5 (human) deacylase inhibition; Q9NXA8; Purified SirT5, succinyl-peptide AMC, trypsin-coupled fluorescence; inhibition, % at 15 µM; 330,000 tested, 1.1% active; AID 652115; in the data active = inhibition above about 15%; inconclusive = no clear call, values can overlap the other calls
Target sequence (Q9NXA8 whole entry, looked up): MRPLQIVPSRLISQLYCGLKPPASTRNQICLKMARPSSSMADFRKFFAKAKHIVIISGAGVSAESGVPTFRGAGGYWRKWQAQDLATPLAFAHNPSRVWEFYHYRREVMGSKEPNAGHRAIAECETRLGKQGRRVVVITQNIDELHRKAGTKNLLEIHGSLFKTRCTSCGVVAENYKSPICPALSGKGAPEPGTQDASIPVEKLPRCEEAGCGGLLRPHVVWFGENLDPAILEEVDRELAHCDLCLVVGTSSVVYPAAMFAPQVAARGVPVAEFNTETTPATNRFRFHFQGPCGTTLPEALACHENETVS
Xi reactivation: X-chromosome reactivation activator | XiGFP mouse fibroblasts, % GFP-positive cells imaging, 3 d; cells co-treated with 5-aza-dC sensitizer; scaled so ellipticine positive control = 100% | activation, % at 7.58 µM | 360,000 tested, 0.055% active | AID 743238;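 active = mean normalized replicate activation at least 10% and every replicate at or above 10%; inconclusive = only one of the two criteria met; inactive = mean below 10% and not all replicates reach 10%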
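System: SV40-immortalized XiGFP fibroblast cells, line 68-5-11 / Incubation: 3-day compound exposure, then 15 min fixation at room temperature / Compound: single concentration per compound, delivered by pin transfer / Buffer or medium: DMEM plus 5-aza-dC sensitizer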
DENV2 CPE: DENV2-induced cell death inhibition. 350,000 tested, 1.7% active. CPE inhibition, % at 9.99 µM. DENV2-infected cells, cytopathic effect rescue, plate reader; in the data active = CPE inhibition above about 20%, passing the limit was not always enough; inconclusive = no clear call, values can overlap the other calls; tested in BHK-21 cells
FGF22 binding: binders of recombinant human FGF22 by thermal shift; SYPRO orange fluorescence; percent of sucrose octasulfate shift, DMSO zero; AID 651658; activity (Tm shift, normalised), % at 9.99 µM; Q9HCT0; 340,000 tested, 1.5% active;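 active = mean Tm shift, scaled 0 neutral to 100 positive control, at about 1.3% or above, every replicate too, limit read from the data; inconclusive = no clear call, values can overlap the other calls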
Target sequence (Q9HCT0 whole entry, looked up): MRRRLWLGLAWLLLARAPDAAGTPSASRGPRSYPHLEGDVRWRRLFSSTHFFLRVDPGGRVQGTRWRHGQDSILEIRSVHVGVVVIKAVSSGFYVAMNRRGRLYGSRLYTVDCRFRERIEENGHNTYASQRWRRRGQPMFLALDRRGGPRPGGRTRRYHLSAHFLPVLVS
Hits are given with their value; 0 = inactive; ? = inconclusive; - = no result shown.

SMILES | ARNT TACC3 PPI | FN deposit inh | SIRT5 inh | Xi reactivation | DENV2 CPE | FGF22 binding
COc1ccc(CSc2nc(C)[nH]c2[N+](=O)[O-])cc1[N+](=O)[O-] | - | 0 | 0 | 0 | 0 | 0
COc1ccc(-n2nnnc2C2(C)CCC(=O)N2Cc2ccccc2)cc1 (configuration not stated) | - | 0 | 0 | 0 | 63 | 0
COc1ccc(C(=O)NCCc2cc3ccc(C)c(C)c3[nH]c2=O)cc1OC | 0 | - | 0 | 0 | 0 | 0
C[C@@H]1CCCCO[C@@H](CN(C)Cc2ccc(C(=O)O)cc2)[C@@H](C)CN([C@@H](C)CO)C(=O)c2cc(NC(=O)C3CCCCC3)ccc2O1 | 0 | - | 0 | 0 | 38 | 0
CCCC(=O)Nc1nc(C)c(-c2csc(Nc3cc(OC)ccc3OC)n2)s1 | 0 | 0 | - | 0 | 0 | 0
CS(=O)(=O)N1CC(=O)N2[C@H](C1)[C@@H](c1ccc(C#CC3CCCC3)cc1)[C@@H]2CO | - | - | 0 | 0 | 0 | -
O=C(/C=C/c1ccco1)Nc1nc(-c2ccccn2)cs1 | 65 | 0 | 0 | 0 | 0 | 0
CN1CCN(C(=O)c2ccc3c(c2)S(=O)(=O)c2ccccc2C3=O)CC1 | 0 | 0 | 0 | 0 | 63 | 0
CCC(=O)N1CC2(C1)CN(Cc1cc(F)ccc1F)[C@@H](CO)c1c2c2ccc(OC)cc2n1C | - | - | - | 0 | - | -
Cc1cc(NC(=O)Cn2c(=O)oc3ccc(Cl)cc32)no1 | 0 | 0 | 0 | 0 | 45 | 0
C[C@H](CO)N1C[C@H](C)[C@H](CN(C)C(=O)NC2CCCCC2)OCCCC[C@H](C)Oc2ccc(NC(=O)Cc3ccccc3)cc2C1=O | 0 | - | 0 | 0 | - | 0
O=C(C[C@@H]1CC[C@@H]2[C@H](COC[C@H](O)CN2CCC(F)(F)F)O1)NCC1CC1 | 0 | 0 | 0 | 0 | 0 | 0
O=C(O)Cc1ccc(N=Nc2c(O)c(C(=O)O)cc3ccccc23)cc1 | 0 | 0 | 31 | 0 | 0 | 0
CC(C)c1nc(SCC(=O)c2ccc(F)cc2)c2ccccc2n1 | 0 | 0 | 0 | 0 | 0 | 43
COCCNC(=O)C1CCC(CNS(=O)(=O)c2ccccc2)CC1 (configuration not stated) | 0 | 0 | 0 | 0 | 0 | 0
C[C@H](CO)N1C[C@H](C)[C@H](CN(C)S(C)(=O)=O)Oc2c(NC(=O)c3ccncc3)cccc2C1=O | 0 | - | 0 | 0 | 0 | 0
C[C@@H]1CCCCO[C@H](CN(C)Cc2ccc(Cl)c(Cl)c2)[C@@H](C)CN([C@@H](C)CO)C(=O)c2cc(NS(=O)(=O)c3ccc(F)cc3)ccc2O1 | - | 0 | - | 0 | 31 | 0
O=C(Nc1nnc(C2CC2)o1)c1ccc(S(=O)(=O)N2CCCc3ccccc32)cc1 | 47.9 | 0 | 0 | 0 | 0 | 0
CCNC(=O)C[C@@H]1CC[C@@H]2[C@H](COC[C@@H](O)CN2C(=O)c2ccccn2)O1 | 0 | 0 | 0 | 0 | 0 | 0
CC(=O)Nc1ccc(S(=O)(=O)N2CCN(c3cnn(C)c(=O)c3Cl)CC2)cc1 | - | 0 | 0 | 0 | 0 | 43.1
COc1ccc(NC2c3ccccc3C(=O)N2Cc2ccco2)cc1OC (configuration not stated) | 0 | 0 | 0 | 0 | 0 | 0
N/C(CSc1ccc(Cl)cc1)=N\NC(=O)c1ccncc1 | 0 | 0 | 0 | 0 | 0 | 43
C[C@@H](O)C#Cc1ccc([C@@H]2[C@H]3CN(C(=O)c4cccc(F)c4)CCCCN3[C@H]2CO)cc1 | 0 | - | 23 | 0 | 0 | 0
O=C1NC(Cc2c[nH]c3ccccc23)C(=O)N1Cc1cccc2ccccc12 (configuration not stated) | 0 | 0 | 0 | 0 | 0 | 43.4
O=C(COC(=O)C1CC(=O)N(Cc2ccccc2)C1)Nc1ccc([N+](=O)[O-])cc1Br (configuration not stated) | - | 0 | - | 0 | 0 | 43
SMILES | ARNT TACC3 PPI | FN deposit inh | SIRT5 inh | Xi reactivation | DENV2 CPE | FGF22 binding
COc1ccc2c3c(n(C)c2c1)[C@H](CO)N(C(C)=O)CC31CN(C(=O)C2CC2)C1 | - | - | - | 0 | 66 | 0
CNC(=O)C[C@@H]1CC[C@@H]2[C@@H](COc3ccc(NC(=O)c4ccccc4F)cc3C(=O)N2C)O1 | 0 | 0 | - | 0 | 0 | 0
CC(=O)N(c1nc(CCl)cs1)c1cccc(C)c1C | - | 0 | 0 | 0 | 0 | 0
Cc1ccc(S(=O)(=O)Nc2ccc3c(c2)C(=O)N([C@@H](C)CO)C[C@H](C)[C@@H](CN(C)C(=O)Nc2ccc(C(F)(F)F)cc2)O3)cc1 | 0 | - | 16 | 0 | ? | 0
O=C1OC(Oc2ccccc2)(c2ccccc2)c2ccccc21 (configuration not stated) | 0 | 0 | - | - | - | -
COc1ccc(S(=O)(=O)Nc2ccc3c(c2)C(=O)N([C@@H](C)CO)C[C@@H](C)[C@@H](CN(C)Cc2ccc(C(=O)O)cc2)OCCCC[C@H](C)O3)cc1 | 0 | - | 0 | 0 | 26 | 0
CCCNC(=O)N1C[C@H](O)COC[C@@H]2O[C@@H](CC(=O)N3CCC(Cc4ccccc4)CC3)CC[C@H]21 | 0 | 0 | 0 | 0 | ? | 0
CNc1ccc(C2(O)C(=O)c3ccccc3C2=O)cc1 | - | 0 | 0 | 0 | 0 | 43
CCN(C(=O)CSc1nnc(NCCOC)s1)c1c(N)n(Cc2ccccc2)c(=O)[nH]c1=O | 0 | 0 | 0 | 0 | 69 | 0
COc1ccccc1-c1ccc([C@H]2[C@@H](CO)N[C@@H]2CNC(=O)C2CCC2)cc1 | - | 0 | - | 0 | - | -
CN1C(=O)c2cc(NC(=O)c3ccccc3)ccc2OC[C@H]2O[C@H](CC(=O)NCC3CC3)CC[C@H]21 | 0 | 0 | 0 | 0 | 0 | 0
O=C(NCCN1CCOCC1)C1CCC(CNS(=O)(=O)c2ccc(Cl)cc2)CC1 (configuration not stated) | 0 | - | 24 | - | - | 0
O=C(NCc1cccnc1)Nc1ccc2c(c1)OCO2 | 0 | 0 | 0 | 0 | 0 | 43

Screening data from PubChem BioAssay.
